Laboratory results as given in ChEMBL document CHEMBL1926615, “1,2,3-Triazole tethered β-lactam-chalcone bifunctional hybrids: synthesis and anticancer evaluation” (Eur J Med Chem, 2012).

What was measured:
Type in all cases: functional
Caco-2 = assay: Growth inhibition of human Caco2 cells at 20 uM after 48 hrs by SRB assay; conditions: Caco-2, 48 h, read-out: GI
Procedure, shortened: (§1)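 Cells grown in RPMI-1640 (2 mM glutamine, pH 7.4, 10% fetal calf serum, penicillin/streptomycin) at 37 °C, 5% CO2, 90% RH. Seeded as suspension of 1 x 10^5 cells/ml, grown 24 h, then test solutions (from DMSO stocks diluted in medium with gentamycin) added for 48 h. Fixed with TCA at 4 °C 1 h, SRB stained, dye dissolved in Tris-HCl pH 10.4, OD 540 nm. Percent growth inhibition computed versus untreated growth after blank subtraction.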

THP-1 = assay: Growth inhibition of human THP1 cells at 20 uM after 48 hrs by SRB assay; conditions: THP-1, 48 h, read-out: GI; procedure, shortened: as §1
PC-3 = assay: Growth inhibition of human PC3 cells at 1 uM after 48 hrs by SRB assay; conditions: PC-3, 48 h, read-out: GI
Procedure, shortened: (§2)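 Sulforhodamine B readout at 540 nm after 48 h exposure of cells seeded at 1×10⁵ cells/ml and pre-grown 24 h in RPMI-1640 with 10% fetal calf serum (37 °C, 5% CO2). Compounds diluted in medium from DMSO stocks.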

A549 = assay: Growth inhibition of human A549 cells at 1 uM after 48 hrs by SRB assay; conditions: A549, 48 h, read-out: GI; procedure, shortened: as §2

O=c1[nH]cc(F)c(=O)[nH]1 [FLUOROURACIL]
inhibition of growth at 20 µM (Caco-2): 68% | inhibition of growth at 20 µM (THP-1): 70%

CO[C@@]12[C@H](COC(N)=O)C3=C(C(=O)C(C)=C(N)C3=O)N1C[C@@H]1N[C@@H]12 [MITOMYCIN]
inhibition of growth at 1 µM (PC-3): 60%

CC(=O)O[C@H]1C(=O)[C@@]2(C)[C@H]([C@H](OC(=O)c3ccccc3)[C@]3(O)C[C@H](OC(=O)[C@H](O)[C@@H](NC(=O)c4ccccc4)c4ccccc4)C(C)=C1C3(C)C)[C@]1(OC(C)=O)CO[C@@H]1C[C@@H]2O [PACLITAXEL]
inhibition of growth at 1 µM (A549): 69%
